Measurements pooled from the literature.
Compare with care: the assays were run in different laboratories.
Target: Protein-tyrosine kinase 2-beta (PTK2B, Homo sapiens, UniProt Q14289)

Compound	assay	setting	remaining binding [%]
CN(C)c1nccc(-c2cnc3ncccn23)n1	binding	1 µM	92
C[C@@H](c1ccc(-n2cnc3c(N)ncnc32)cc1)N1CCc2nn(C)c(Cc3ccccc3)c2C1=O	binding, competition with immobilised ligand	0.1 µM	95
O=C(c1ccc(Nc2ncc(Cl)c(-c3cc4ccccc4s3)n2)cc1)N1CCC(N2CCCC2)CC1	binding, competition with immobilised ligand	1 µM	40
c1cnn2ncc(-c3ccnc(N4CCC45COC5)n3)c2c1	binding	1 µM	80
COc1ncc2cc3ccccc3nc2c1C#N	cell-free assay, competition with immobilised ligand	5 µM	100
Nc1ncc2c(n1)-c1c([nH]c3ccc(C#CC4CC4)cc13)CCCC2	binding, competition with immobilised ligand	1 µM	98
O=C(NCC1CCOCC1)c1n[nH]cc1NC(=O)c1c(F)cccc1F	binding, competition with immobilised ligand	1 µM	100
CO[C@H]1CC[C@H](CNc2ccc(S(=O)(=O)NC(=O)c3ccc(N4CCN(CC5=C(c6ccc(Cl)cc6)CC(C)(C)CC5)CC4)cc3Oc3cnc4[nH]ccc4c3)cc2[N+](=O)[O-])CC1	cell-free assay, competition with immobilised ligand	1 µM	87
Cc1cnc(Nc2ccc(C(=O)N3CCC(N4CCCC4)CC3)cc2)nc1-c1cc2ccccc2s1	binding, competition with immobilised ligand	1 µM	28
N[C@@H]1CCN(c2nccc(-c3cnn4ncccc34)n2)C1	binding	1 µM	100
Cc1c[nH]c2nccc(Oc3c(F)cc(Nc4cc(Cl)nc(N)n4)cc3F)c12	cell-free assay, competition with immobilised ligand	0.1 µM	90
O=C(c1ccc(Nc2ncc(Cl)c(-c3ccc(Cl)s3)n2)cc1)N1CCC(N2CCCC2)CC1	binding, competition with immobilised ligand	1 µM	49
COc1cnc(Nc2cccc(S(N)(=O)=O)c2)nc1N1CCN(c2ccccc2)CC1	binding, competition with immobilised ligand	1 µM	89
CC(C)CC(=O)N1CCc2nc(-c3ccc(Br)cc3)nc(N(C)Cc3ccccc3)c2C1	cell-free assay, competition with immobilised ligand	0.1 µM	100
Cc1cnn2ncc(-c3ccnc(N(C)C)n3)c2c1	binding	1 µM	100
CC(=O)c1c(NS(C)(=O)=O)c2cc(-c3ccc(Cl)cc3)c(-c3ccc(Cl)cc3Cl)nc2n(C)c1=O	cell-free assay, competition with immobilised ligand	1 µM	100
CN(c1nccc(-c2cnn3ncccc23)n1)C1CC1	binding	1 µM	100
Cn1cc(Cl)c2c(Oc3c(F)cc(Nc4cc(Cl)nc(N)n4)cc3F)ccnc21	cell-free assay, competition with immobilised ligand	0.1 µM	100
CN(C)c1nccc(-c2cnn3ncccc23)n1	binding	1 µM	87
O=C(NC[C@@H]1[C@H]2CN(C(=O)OCc3cc(C(F)(F)F)cc(C(F)(F)F)c3)C[C@@H]12)c1ccc2[nH]nnc2c1	cell-free assay, competition with immobilised ligand	1 µM	85
c1cncc(-c2cccc(Nc3nccc(NC4CCCCC4)n3)c2)c1	binding, competition with immobilised ligand	10 µM	63
